Data: ChEMBL document CHEMBL1155327, “2,4-Diamino-quinazolines as inhibitors of beta-catenin/Tcf-4 pathway: Potential treatment for colorectal cancer” (Bioorg Med Chem Lett, 2009)

System: not listed separately
Assay: Inhibition of […]/Tcf-4 pathway in human Tcf22C11 cell assessed as inhibition of reporter activity by cell-based reporter assay
Format: functional
Settings: not given
Outline: (§1)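 Reporter cell lines 22C11 and 33.13 with control line 5A8; IC50 from means of at least two experiments; toxicity flagged as the minimal dose where cell killing appeared by Renilla luciferase signal.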

Going from `Cc1ccc2c(NCc3ccc(NC(=O)C4CCN(Cc5ccc(Cl)cn5)CC4)cc3)nc(N(C)C)nc2c1` to `Cc1ccc2c(NCc3ccc(NC(=O)C4CCN(Cc5ccncc5)CC4)cc3)nc(N(C)C)nc2c1`, the IC50 rises from 570 nM to 1180 nM (2.1-fold). The first is the more potent here.

System: not listed separately
Assay: Cytotoxicity against human SV5A8 cells
Format: functional, cell-based
Settings: not given
Outline: as §1

`Cc1ccc2c(NCc3ccc(NC(=O)C4CCN(Cc5ccccc5)CC4)cc3)nc(N3CCC(N4CCCC4)CC3)nc2c1` and `Cc1ccc2c(NCc3ccc(NC(=O)C4CCN(Cc5ccccc5)CC4)cc3)nc(N3CCCC3)nc2c1` cannot be ordered by IC50: over 8090 nM for the first, over 7790 nM for the second.

`Cc1ccc2c(NCc3ccc(NC(=O)C4CCN(Cc5ncc[nH]5)CC4)cc3)nc(N(C)C)nc2c1` and `Cc1ccc2c(NCc3ccc(NC(=O)C4CCN(Cc5ccncc5)CC4)cc3)nc(N(C)C)nc2c1` cannot be ordered by IC50: over 20000 nM for the first, over 8070 nM for the second.

`Cc1ccc2c(NCc3ccc(NC(=O)C4CCN(C)CC4)cc3)nc(N(C)C)nc2c1` and `Cc1ccc2c(NCc3ccc(NC(=O)C4CCN(CC(C)C)CC4)cc3)nc(N(C)C)nc2c1` cannot be ordered by IC50: over 17300 nM for the first, over 10500 nM for the second.

`COc1ccc(CN2CCC(C(=O)Nc3ccc(CNc4nc(N(C)C)nc5cc(C)ccc45)cc3)CC2)cc1` and `Cc1ccc2c(NCc3ccc(NC(=O)C4CCN(Cc5ccc(Cl)cc5)CC4)cc3)nc(N(C)C)nc2c1` cannot be ordered by IC50: over 6180 nM for the first, over 3180 nM for the second.

`Cc1ccc2c(NCc3ccc(NC(=O)C4CCN(Cc5ccc(Cl)cn5)CC4)cc3)nc(N(C)C)nc2c1` and `Cc1ccc2c(NCc3ccc(NC(=O)C4CCN(Cc5ccc(F)cc5)CC4)cc3)nc(N(C)C)nc2c1` cannot be ordered by IC50: over 5400 nM for the first, over 4820 nM for the second.

`Cc1ccc2c(NCc3ccc(NC(=O)C4CCN(Cc5ccccc5)CC4)cc3)nc(N3CCC3)nc2c1` and `CCNc1nc(NCc2ccc(NC(=O)C3CCN(Cc4ccccc4)CC3)cc2)c2ccc(C)cc2n1` cannot be ordered by IC50: over 8500 nM for the first, over 2140 nM for the second.

`Cc1ccc2c(NCc3ccc(NC(=O)C4CCN(C5CCCCC5)CC4)cc3)nc(N(C)C)nc2c1` and `Cc1ccc2c(NCc3ccc(NC(=O)C4CCN(Cc5cccc(F)c5)CC4)cc3)nc(N(C)C)nc2c1` cannot be ordered by IC50: over 8320 nM for the first, over 4170 nM for the second.

System: not listed separately
Assay: Inhibition of […]/Tcf-4 pathway in human Tcf 33.13 cell assessed as inhibition of reporter activity by cell-based reporter assay
Format: functional
Settings: not given
Outline: as §1

First: Cc1ccc2c(NCc3ccc(NC(=O)C4CCN(Cc5ccc(Cl)cn5)CC4)cc3)nc(N(C)C)nc2c1
Second: Cc1ccc2c(NCc3ccc(NC(=O)C4CCN(Cc5ccncc5)CC4)cc3)nc(N(C)C)nc2c1
The IC50 of the first is 2.2-fold lower: 410 nM for the first, 900 nM for the second.

System: not listed separately
Assay: Oral bioavailability in mouse at 25 mg/kg
Format: ADME, organism-based
Settings: in vivo
Outline: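 Female nude mice dosed orally at 25 mg/kg; oral bioavailability (%) determined from pharmacokinetic study.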

`Cc1ccc2c(NCc3ccc(NC(=O)C4CCN(Cc5ccc(F)cc5)CC4)cc3)nc(N(C)C)nc2c1` gave a bioavailability of 46%.

System: not listed separately
Assay: Plasma concentration in nude mouse at 50 mg/kg, po after 8 hrs
Format: ADME, organism-based
Parameters: dose 50 mg/kg, route oral
Settings: not given
Outline: (§2)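 Tumour-bearing nude mice (n = 4) given one oral dose (50 or 200 mg/kg); plasma and tumour drug concentrations (ng/mL) measured 8 h after dosing; tumour/plasma ratio calculated from these.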

Work on `Cc1ccc2c(NCc3ccc(NC(=O)C4CCN(Cc5ccc(F)cc5)CC4)cc3)nc(N(C)C)nc2c1` yielded a concentration at 8 h of 440 ng/mL.

System: not listed separately
Assay: Drug level in tumor of nude mouse bearing HT29 or HCT116 cells at 50 mg/kg, po after 8 hrs
Format: ADME, organism-based, Neoplasm, HCT-116
Parameters: dose 50 mg/kg, route oral
Settings: read-out: Ct
Outline: as §2

Compound `Cc1ccc2c(NCc3ccc(NC(=O)C4CCN(Cc5ccc(F)cc5)CC4)cc3)nc(N(C)C)nc2c1` has a concentration at 8 h of 70300 ng/mL.

System: not listed separately
Assay: Ratio of Drug level in tumor to mouse plasma at 50 mg/kg, po
Settings: not given
Outline: as §2

`Cc1ccc2c(NCc3ccc(NC(=O)C4CCN(Cc5ccc(F)cc5)CC4)cc3)nc(N(C)C)nc2c1` showed a Ratio of 220.

Target: Catenin beta-1 (Homo sapiens) (UniProt P35222)
Assay: Inhibition of Beta-catenin/Tcf-4 pathway in human Tcf22C11 cell assessed as inhibition of reporter activity by cell-based reporter assay
Settings: not given

`Cc1ccc2c(NCc3ccc(NC(=O)C4CCN(Cc5ccccc5)CC4)cc3)nc(N3CCC(N4CCCC4)CC3)nc2c1` and `Cc1ccc2c(NCc3ccc(NC(=O)C4CCN(Cc5ccccc5)CC4)cc3)nc(N3CCCC3)nc2c1` are within 1.5-fold of each other in IC50: 960 nM for the first, 660 nM for the second.

Compared with `Cc1ccc2c(NCc3ccc(NC(=O)C4CCN(Cc5ncc[nH]5)CC4)cc3)nc(N(C)C)nc2c1`, `Cc1ccc2c(NCc3ccc(NC(=O)C4CCN(Cc5ccc(F)cc5)CC4)cc3)nc(N(C)C)nc2c1` is lower in IC50: over 20000 nM for the first, 220 nM for the second.

First: Cc1ccc2c(NCc3ccc(NC(=O)C4CCN(C)CC4)cc3)nc(N(C)C)nc2c1
Second: Cc1ccc2c(NCc3ccc(NC(=O)C4CCN(CC(C)C)CC4)cc3)nc(N(C)C)nc2c1
The IC50 of the first is 3-fold higher: 1920 nM for the first, 650 nM for the second.

`COc1ccc(CN2CCC(C(=O)Nc3ccc(CNc4nc(N(C)C)nc5cc(C)ccc45)cc3)CC2)cc1` and `Cc1ccc2c(NCc3ccc(NC(=O)C4CCN(Cc5ccc(Cl)cc5)CC4)cc3)nc(N(C)C)nc2c1` are within 1.5-fold of each other in IC50: 520 nM for the first, 390 nM for the second.

`Cc1ccc2c(NCc3ccc(NC(=O)C4CCN(Cc5ccccc5)CC4)cc3)nc(N3CCC3)nc2c1` and `CCNc1nc(NCc2ccc(NC(=O)C3CCN(Cc4ccccc4)CC3)cc2)c2ccc(C)cc2n1` are within 1.5-fold of each other in IC50: 1000 nM for the first, 1380 nM for the second.

First: Cc1ccc2c(NCc3ccc(NC(=O)C4CCN(C5CCCCC5)CC4)cc3)nc(N(C)C)nc2c1
Second: Cc1ccc2c(NCc3ccc(NC(=O)C4CCN(Cc5cccc(F)c5)CC4)cc3)nc(N(C)C)nc2c1
The IC50 of the first is 2.3-fold higher: 750 nM for the first, 330 nM for the second.

Target: Catenin beta-1 (Homo sapiens) (UniProt P35222)
Assay: Inhibition of Beta-catenin/Tcf-4 pathway in human Tcf 33.13 cell assessed as inhibition of reporter activity by cell-based reporter assay
Settings: not given

`Cc1ccc2c(NCc3ccc(NC(=O)C4CCN(Cc5ccccc5)CC4)cc3)nc(N3CCC(N4CCCC4)CC3)nc2c1` and `Cc1ccc2c(NCc3ccc(NC(=O)C4CCN(Cc5ccccc5)CC4)cc3)nc(N3CCCC3)nc2c1` are within 1.5-fold of each other in IC50: 850 nM for the first, 790 nM for the second.

Going from `Cc1ccc2c(NCc3ccc(NC(=O)C4CCN(Cc5ncc[nH]5)CC4)cc3)nc(N(C)C)nc2c1` to `Cc1ccc2c(NCc3ccc(NC(=O)C4CCN(Cc5ccc(F)cc5)CC4)cc3)nc(N(C)C)nc2c1`, the IC50 falls from over 20000 nM to 190 nM. The second is the more potent here.

Compared with `Cc1ccc2c(NCc3ccc(NC(=O)C4CCN(C)CC4)cc3)nc(N(C)C)nc2c1`, `Cc1ccc2c(NCc3ccc(NC(=O)C4CCN(CC(C)C)CC4)cc3)nc(N(C)C)nc2c1` is 1.7-fold lower in IC50: 1670 nM for the first, 960 nM for the second. The second is the more potent here.

`COc1ccc(CN2CCC(C(=O)Nc3ccc(CNc4nc(N(C)C)nc5cc(C)ccc45)cc3)CC2)cc1` and `Cc1ccc2c(NCc3ccc(NC(=O)C4CCN(Cc5ccc(Cl)cc5)CC4)cc3)nc(N(C)C)nc2c1` are within 1.5-fold of each other in IC50: 450 nM for the first, 320 nM for the second.

`Cc1ccc2c(NCc3ccc(NC(=O)C4CCN(Cc5ccccc5)CC4)cc3)nc(N3CCC3)nc2c1` and `CCNc1nc(NCc2ccc(NC(=O)C3CCN(Cc4ccccc4)CC3)cc2)c2ccc(C)cc2n1` are within 1.5-fold of each other in IC50: 800 nM for the first, 1130 nM for the second.

Compared with `Cc1ccc2c(NCc3ccc(NC(=O)C4CCN(C5CCCCC5)CC4)cc3)nc(N(C)C)nc2c1`, `Cc1ccc2c(NCc3ccc(NC(=O)C4CCN(Cc5cccc(F)c5)CC4)cc3)nc(N(C)C)nc2c1` is 2.3-fold lower in IC50: 810 nM for the first, 350 nM for the second.
